This note sets out measurements from ChEMBL document CHEMBL4020840, “Synthesis and Biological Evaluation of Selenium-Containing 4-Anilinoquinazoline Derivatives as Novel Antimitotic Agents” (J Med Chem, 2018).

The test system of assay [1] is A549. In words: Antitumor activity against human A549 cells xenografted in Balb/c mouse assessed as tumor growth inhibition at 2.5 mg/kg, ip treated once in 2 days for 10 days relative to control. It is filed as functional. The conditions noted are these: read-out: TGI. Put shortly:
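Male BALB/c nude mice, 5 weeks old, 18−20 g. Right flank injected sc with 0.1 mL of 1 × 10⁷ cells/mL log-phase A549 in FBS-free DMEM. At ~100 mm³, randomised into groups of 5 and dosed ip every 2 days; vehicle controls got equal volume. Tumour volume (0.5 × length × width²) and body weight recorded every 2 days.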
Background: In xenograft studies the graft and the host belong to different species.

The next assay deals with A549/CDDP. Put plainly: Growth inhibition of human A549/CDDP cells after 48 hrs by MTT assay. In kind it is functional, cell-based. Put shortly: (§1)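 MTT assay: log-phase cells plated at 5 × 10³/well for 24 h, then exposed to a range of test concentrations for 48 h. MTT (5 mg/mL) added for 4 h, formazan dissolved in DMSO, absorbance read at 570 nm. IC50 is the concentration giving 50% growth inhibition, from dose-response curves; at least three independent experiments, mean ± SE.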
For orientation: Formazan colour is commonly taken as a measure of viable cells.

For a further assay, the system named is MDA-MB-231. Put plainly: Growth inhibition of human MDA-MB-231 cells after 48 hrs by MTT assay. In kind it is functional, cell-based. The conditions noted are these: MDA-MB-231, 48 h. A digest of the protocol: as §1
For assay [2], the system named is A549. In words: Induction of apoptosis in human A549 cells assessed as necrotic cells at 4 nM after 48 hrs by Annexin V-FITC/propidium iodide staining based flow cytometry relative to control. It is filed as functional.
For assay [3], the system named is A549. Put plainly: Growth inhibition of human A549 cells after 48 hrs by MTT assay. The following applies: A549, 48 h. In kind it is functional, cell-based.
Assay [4] has as its system A549. Put plainly: Induction of apoptosis in human A549 cells assessed as late apoptotic cells at 4 nM after 48 hrs by Annexin V-FITC/propidium iodide staining based flow cytometry (reference value: 0.03%). In kind it is functional. (In general: In flow cytometry, cells or beads pass a laser one at a time.)
In assay [5] the test system is A549. In words: Induction of apoptosis in human A549 cells assessed as necrotic cells at 2 nM after 24 hrs by Annexin V-FITC/propidium iodide staining based flow cytometry (reference value: 0.10%). It is filed as functional.
Another assay concerns HCT-116. In words: Growth inhibition of human HCT116 cells after 48 hrs by MTT assay. In kind it is functional, cell-based. The conditions noted are these: HCT-116, 48 h. Put shortly: as §1
Assay [6] relates to A549. Put plainly: Induction of apoptosis in human A549 cells assessed as live cells at 4 nM after 24 hrs by Annexin V-FITC/propidium iodide staining based flow cytometry (reference value: 98.84%). It is filed as functional.
Assay [7] has as its system A549. In words: Induction of apoptosis in human A549 cells assessed as late apoptotic cells at 4 nM after 24 hrs by Annexin V-FITC/propidium iodide staining based flow cytometry (reference value: 0.08%). It is filed as functional.
In assay [8] the test system is A549. In words: Cell cycle arrest in human A549 cells assessed as accumulation at G2/M phase at 4 nM after 12 hrs by propidium iodide staining based flow cytometry (reference value: 10.13%). It is filed as functional. A digest of the protocol:
(§2)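 A549 seeded in six-well plates at 3 × 10⁵ cells/well and treated for 12 or 24 h; vehicle 0.01% DMSO. Cells fixed overnight in ice-cold 70% ethanol, treated with RNase A at 37 °C for 30 min, then stained with PI at 4 °C for 30 min. About 10 000 events acquired by flow cytometry at 488 nm; three experiments.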

Assay [9] in a line: Selectivity index, ratio of IC50 for human LO2 cells to IC50 for human A549 cells. In kind it is functional. Put shortly:
(§3)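 MTT assay in normal cells and A549: seeding at 5 × 10³ cells/well for 24 h, 48 h compound exposure, then 5 mg/mL MTT for 4 h, DMSO solubilisation and absorbance at 570 nm. IC50 values came from dose–response curves of at least three independent experiments. Selectivity ratio = IC50 in normal cells / IC50 in A549.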

A short description of assay [10]: Selectivity index, ratio of IC50 for HLF to IC50 for human A549 cells. A digest of the protocol:
as §3

The subject of assay [11] is A549. In words: Induction of apoptosis in human A549 cells assessed as early apoptotic cells at 4 nM after 48 hrs by Annexin V-FITC/propidium iodide staining based flow cytometry (reference value: 1.48%). In kind it is functional.
The test system of assay [12] is A549. Put plainly: Induction of apoptosis in human A549 cells assessed as early apoptotic cells at 2 nM after 48 hrs by Annexin V-FITC/propidium iodide staining based flow cytometry (reference value: 1.48%). In kind it is functional.
The subject of a further assay is BJ. Put plainly: Antiproliferative activity against human BJ cells after 48 hrs by MTT assay. It is filed as cell-based. A digest of the protocol: as §1
The subject of the next assay is HeLa. In words: Antiproliferative activity against human HeLa cells after 48 hrs by MTT assay. In kind it is functional, cell-based. Put shortly: as §1
The next assay deals with RKO. Put plainly: Growth inhibition of human RKO cells after 48 hrs by MTT assay. In kind it is functional, cell-based. Put shortly:
as §1

Assay [13] relates to A549. Put plainly: Induction of apoptosis in human A549 cells assessed as necrotic cells at 2 nM after 48 hrs by Annexin V-FITC/propidium iodide staining based flow cytometry relative to control. In kind it is functional.
In a further assay the test system is L02. In words: Antiproliferative activity against human LO2 cells after 48 hrs by MTT assay. It is filed as cell-based. The following applies: L02, 48 h. Put shortly:
as §1

For another assay, the system named is LoVo. Put plainly: Growth inhibition of human LoVo cells after 48 hrs by MTT assay. It is filed as functional, cell-based. Put shortly:
as §1

Assay [14] in a line: Antiproliferative activity against HLF after 48 hrs by MTT assay. The following applies: Homo sapiens. It is filed as cell-based. Put shortly:
as §1

The nature of assay [15]: Growth inhibition of human HepG2/DOX cells after 48 hrs by MTT assay. In kind it is functional, cell-based. A digest of the protocol: as §1
Assay [16] concerns A549. Put plainly: Induction of apoptosis in human A549 cells assessed as live cells at 4 nM after 48 hrs by Annexin V-FITC/propidium iodide staining based flow cytometry (reference value: 98.49%). It is filed as functional.
For the next assay, the system named is HepG2. Put plainly: Growth inhibition of human HepG2 cells after 48 hrs by MTT assay. The following applies: HepG2, 48 h. It is filed as functional, cell-based. Put shortly: as §1
A further assay concerns MGC-803. Put plainly: Antiproliferative activity against human MGC803 cells after 48 hrs by MTT assay. The following applies: MGC-803, 48 h. It is filed as functional, cell-based. A digest of the protocol:
as §1

Assay [17] deals with A549. Put plainly: Induction of apoptosis in human A549 cells assessed as late apoptotic cells at 2 nM after 24 hrs by Annexin V-FITC/propidium iodide staining based flow cytometry (reference value: 0.08%). In kind it is functional.
Assay [18] has as its system A549. In words: Induction of apoptosis in human A549 cells assessed as late apoptotic cells at 2 nM after 48 hrs by Annexin V-FITC/propidium iodide staining based flow cytometry (reference value: 0.03%). It is filed as functional.
The subject of assay [19] is A549. In words: Induction of apoptosis in human A549 cells assessed as early apoptotic cells at 2 nM after 24 hrs by Annexin V-FITC/propidium iodide staining based flow cytometry (reference value: 0.98%). In kind it is functional.
The next assay deals with MCF7. In words: Antiproliferative activity against human MCF7 cells after 48 hrs by MTT assay. In kind it is functional, cell-based. The conditions noted are these: MCF7, 48 h. A digest of the protocol:
as §1

Assay [20] in a line: Selectivity index, ratio of IC50 for human BJ cells to IC50 for human A549 cells. It is filed as functional. A digest of the protocol:
as §3

Assay [21] in a line: Resistance factor, ratio of IC50 for human A549/CDDP cells to IC50 for human A549 cells. In kind it is functional. Put shortly:
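MTT assay: log-phase cells were seeded at 5 × 10³/well for 24 h, then exposed to a concentration series for 48 h. MTT (5 mg/mL) was added for 4 h, formazan was dissolved in DMSO, and A570 was read. IC50 values came from dose–response curves of at least three independent experiments. Resistance factor = IC50 in the resistant line / IC50 in the parental sensitive line.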

Assay [22] deals with A549. Put plainly: Cell cycle arrest in human A549 cells assessed as accumulation at G2/M phase at 4 nM after 24 hrs by propidium iodide staining based flow cytometry (reference value: 10.13%). It is filed as functional. A digest of the protocol:
as §2

In assay [23] the test system is A549. In words: Induction of apoptosis in human A549 cells assessed as live cells at 2 nM after 48 hrs by Annexin V-FITC/propidium iodide staining based flow cytometry (reference value: 98.49%). It is filed as functional.
Assay [24] relates to A549. Put plainly: Induction of apoptosis in human A549 cells assessed as necrotic cells at 4 nM after 24 hrs by Annexin V-FITC/propidium iodide staining based flow cytometry (reference value: 0.10%). In kind it is functional.
The nature of assay [25]: Inhibition of porcine brain tubulin polymerization measured every 60 secs for 90 mins by DAPI staining based fluorescence assay. Details: species or system Sus scrofa. A digest of the protocol:
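Purified tubulin was tested in a kit assay. Final buffer: 80 mM PIPES sesquisodium (pH 6.9), 2.0 mM MgCl₂, 0.5 mM EGTA, 1 mM GTP, 10.2% glycerol. Compound (0.1–10 μM) was prewarmed at 37 °C for 1 min before tubulin was added. DAPI reporter fluorescence (ex 340 / em 410 nm) was read every 60 s for 90 min. Area under the curve gave percent inhibition versus control and the IC50.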

Assay [26] has as its system A549. In words: Induction of apoptosis in human A549 cells assessed as early apoptotic cells at 4 nM after 24 hrs by Annexin V-FITC/propidium iodide staining based flow cytometry (reference value: 0.98%). In kind it is functional.
The subject of assay [27] is A549. In words: Induction of apoptosis in human A549 cells assessed as live cells at 2 nM after 24 hrs by Annexin V-FITC/propidium iodide staining based flow cytometry (reference value: 98.84%). In kind it is functional.

Take `Cc1nc(N(C)c2ccc([Se]C#N)cc2)c2ccccc2n1`: the inhibition in vivo at 2.5 mg/kg in the assay with A549 [1] stood at 69.8%.
Regarding `C[Se]c1ccc(N(C)c2nc(C)nc3ccccc23)cc1F`, the IC50 (in general, the concentration needed to halve the response being measured) in the assay on A549/CDDP stood at 11 nM; with MDA-MB-231, 5 nM; in the assay on A549 [3], 2 nM; with HCT-116 it was 6 nM; in the assay on BJ, 19 nM; with HeLa it was 5 nM. Besides, the concentration for half-maximal inhibition (IC50) with RKO amounted to 7 nM; with L02, 16 nM; in the assay with LoVo, 9 nM; in assay [14], 19 nM; in assay [15] it was 5 nM; in the assay with HepG2, 4 nM. Besides, the results for the IC50 (in the assay with MGC-803; with MCF7; in assay [25]) were 7 nM, 9 nM and 1270 nM, respectively. Further, the Activity turned out to be 12.82% in the assay with A549 [2]; 25.29% with A549 [4]; 1.52% in the assay on A549 [5]; 60.27% in the assay with A549 [6]; 1.97% with A549 [7]; 60.89% with A549 [8]. In addition, the Activity stood at 27.52% in the assay with A549 [11]; 12.22% with A549 [12]; 7.34% in the assay on A549 [13]; 34.36% in the assay on A549 [16]; 2.46% in the assay on A549 [17]; 16.6% with A549 [18]. For the same compound, the Activity came out at 10.96% in the assay with A549 [19]; 79.71% in the assay on A549 [22]; 63.84% with A549 [23]; 0.78% in the assay with A549 [24]; 36.98% in the assay on A549 [26]; 85.06% in the assay on A549 [27]. Further, the “Ratio IC50” value came out at 8 in assay [9], 9.5 in assay [10], 9.5 in assay [20] and 3.67 in assay [21].
For `COc1ccc(N(C)c2nc(C)nc3ccccc23)cc1` [VERUBULIN], the IC50 in the assay on A549/CDDP is 9 nM; in the assay with MDA-MB-231 it was 8 nM; with A549 [3], 3 nM; in the assay on HCT-116, 4 nM; in the assay on BJ, 15 nM; in the assay on HeLa, 5 nM. Also, the IC50 was 3 nM in the assay on RKO; 13 nM with L02; 8 nM with LoVo; 18 nM in [14]; 11 nM in [15]; 5 nM in the assay on HepG2. Further, the IC50 in the assay with MGC-803 came to 8 nM; with MCF7, 11 nM; in assay [25], 2740 nM. Also, the “Ratio IC50” value in assay [9] amounted to 6.5; in assay [10], 9; in [20], 7.5; in [21], 3.
With `COc1ccc(/C=C\c2cc(OC)c(OC)c(OC)c2)cc1O` [COMBRETASTATIN A4], the values for the IC50 (in the assay with A549/CDDP; in assay [15]; with HepG2) were 17 nM, 27 nM and 9 nM, respectively.
In the case of `C[Se]c1ccc(N(C)c2nc(C)nc3ccccc23)cc1`, the inhibition in vivo at 2.5 mg/kg with A549 [1] was 75.7%.
